Data published in ChEMBL document CHEMBL2016531, “Identification of NAE Inhibitors Exhibiting Potent Activity in Leukemia Cells: Exploring the Structural Determinants of NAE Specificity” (ACS Med Chem Lett, 2011).
pEC50: −log10 of the molar value. The source made the active and inactive calls. No cut-off for these calls is given here.

Legend:
[1] = molecular target: SUMO-activating enzyme (Homo sapiens) (UniProt Q9UBE0+Q9UBT2); assay: Inhibition of human recombinant SAE1/2 assessed as inhibition of SUMO1-UbcH9 complex formation at 0.001 to 10 uM after 1.5 hrs by Western blot analysis; assay type: protein-complex assay
How it was run: (§1)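 Cell-free gel assay. Purified human recombinant E1 incubated with its matching Ub/Ubl and E2 in 50 mM HEPES pH 7.4, 5 mM MgCl2, 1–20 μM ATP. Inhibitor at 0, 0.001, 0.01, 0.1, 1 or 10 μM, 1.5 h at room temperature. Products resolved by SDS-PAGE, immunoblotted and detected by ECL; densitometry used for semiquantitation.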

[2] = molecular target: Ubiquitin-like modifier-activating enzyme 5 (Homo sapiens) (UniProt Q9GZZ9); assay: Inhibition of human recombinant UBA5 assessed as inhibition of […]-UFM1 complex formation at 10 uM after 1.5 hrs by Western blot analysis; how it was run: as §1
[3] = molecular target: T1, NEDD8-activating enzyme E1 catalytic subunit (Homo sapiens) (UniProt Q8TBC4); assay: Inhibition of UBA3-mediated NEDD8 activation at […] after 1.5 hrs by Western blot analysis
T1 sequence (whole entry): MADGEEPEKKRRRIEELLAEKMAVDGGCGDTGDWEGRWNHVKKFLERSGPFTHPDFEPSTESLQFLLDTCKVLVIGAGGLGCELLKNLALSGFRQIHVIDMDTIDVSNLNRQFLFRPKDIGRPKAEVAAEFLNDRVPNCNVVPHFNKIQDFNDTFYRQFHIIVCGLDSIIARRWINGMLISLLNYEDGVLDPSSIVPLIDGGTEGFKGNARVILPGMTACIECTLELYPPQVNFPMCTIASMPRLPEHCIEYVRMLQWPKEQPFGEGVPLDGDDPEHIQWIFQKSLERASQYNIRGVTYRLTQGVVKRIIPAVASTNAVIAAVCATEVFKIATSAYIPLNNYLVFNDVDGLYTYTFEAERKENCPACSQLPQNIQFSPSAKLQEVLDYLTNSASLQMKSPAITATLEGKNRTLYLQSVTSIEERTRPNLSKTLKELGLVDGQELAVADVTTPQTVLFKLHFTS

Homo sapiens [4] = organism: Homo sapiens; assay: Inhibition of human recombinant UAE assessed as inhibition of UbcH6-Ub complex formation at 0.001 to 10 uM after 1.5 hrs by Western blot analysis; how it was run: as §1
[5] = molecular target: T2, NEDD8-activating enzyme E1 regulatory subunit (Homo sapiens) (UniProt Q13564); assay: Inhibition of APPBP1-mediated NEDD8 activation at […] after 1.5 hrs by Western blot analysis
T2 sequence (whole entry): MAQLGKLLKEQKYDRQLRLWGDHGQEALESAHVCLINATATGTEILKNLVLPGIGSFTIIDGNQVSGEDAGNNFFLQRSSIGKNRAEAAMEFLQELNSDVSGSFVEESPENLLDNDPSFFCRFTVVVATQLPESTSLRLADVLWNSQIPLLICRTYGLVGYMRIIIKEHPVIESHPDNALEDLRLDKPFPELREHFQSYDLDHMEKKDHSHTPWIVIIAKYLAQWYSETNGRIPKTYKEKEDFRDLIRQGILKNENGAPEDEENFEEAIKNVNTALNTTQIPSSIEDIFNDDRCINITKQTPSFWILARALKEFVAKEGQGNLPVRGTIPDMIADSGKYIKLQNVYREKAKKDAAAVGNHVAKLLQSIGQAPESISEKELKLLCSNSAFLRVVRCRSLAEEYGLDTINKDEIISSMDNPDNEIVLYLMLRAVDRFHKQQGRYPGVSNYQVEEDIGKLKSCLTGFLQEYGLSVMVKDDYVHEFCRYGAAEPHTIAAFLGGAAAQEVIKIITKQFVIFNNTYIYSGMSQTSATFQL

Homo sapiens [6] = organism: Homo sapiens; assay: Inhibition of human recombinant NAE assessed as inhibition of NEDD8-UbcH12 complex formation at 0.001 to 10 uM after 1.5 hrs by Western blot analysis; how it was run: as §1
K562 = assay: Antiproliferative activity against human K562 cells after 72 hrs by CellTiter-Glo assay; assay type: functional, cell-based; conditions: K562, 72 h
How it was run: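 K562 leukemia cells exposed to increasing concentrations for 72 h; growth and viability read by CellTiter-Glo luminescence.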

Chain of Ubiquitin-like modifier-activating enzyme 5 (Homo sapiens) (Q9GZZ9 whole entry): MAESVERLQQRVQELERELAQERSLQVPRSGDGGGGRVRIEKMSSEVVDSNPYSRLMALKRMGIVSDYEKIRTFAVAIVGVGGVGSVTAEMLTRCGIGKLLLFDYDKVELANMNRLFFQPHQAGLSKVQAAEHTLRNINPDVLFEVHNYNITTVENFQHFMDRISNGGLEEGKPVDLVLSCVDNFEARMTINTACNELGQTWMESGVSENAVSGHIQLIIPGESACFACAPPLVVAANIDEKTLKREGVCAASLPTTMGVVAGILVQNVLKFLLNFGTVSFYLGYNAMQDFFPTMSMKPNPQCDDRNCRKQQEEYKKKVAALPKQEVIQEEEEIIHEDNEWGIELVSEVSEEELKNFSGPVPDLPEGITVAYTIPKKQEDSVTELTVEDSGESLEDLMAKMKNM

inhibition [1]: Active
inhibition [2]: inactive
inhibition [3]: Active
inhibition (Homo sapiens [4]): Active
inhibition [5]: Active
inhibition (Homo sapiens [6]): Active
pEC50 (K562): 6.90
SMILES: NS(=O)(=O)OC[C@H]1O[C@@H](n2cnc3c(N[C@H]4CCc5ccccc54)ncnc32)[C@H](O)[C@@H]1O
